According to ChEMBL document CHEMBL4028865, “Targeted Polypharmacology: Discovery of a Highly Potent Non-Hydroxamate Dual Matrix Metalloproteinase (MMP)-10/-13 Inhibitor” (J Med Chem, 2017):

Legend:
Stromelysin-2 [1] = biological target: T1, Stromelysin-2 (Homo sapiens, UniProt P09238); assay: Inhibition of MMP10 (unknown origin) assessed as residual activity at 10 uM using (5-FAM/QX) FRET peptide as substrate by fluorescence assay relative to control
Method in brief: (§1)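 Residual enzyme activity read at a single 10 μM inhibitor concentration, in duplicate. Fluorescence assay on cleavage of the QXL520/5-FAM FRET peptide. Buffer was 50 mM HEPES pH 7.5 with 10 mM CaCl₂, 0.01% Brij-35 and 0.1 mg/ml BSA. GM6001 served as control inhibitor. Same assay system as the IC50 determinations.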
Target sequence in this assay (P09238 99-476 limits assumed): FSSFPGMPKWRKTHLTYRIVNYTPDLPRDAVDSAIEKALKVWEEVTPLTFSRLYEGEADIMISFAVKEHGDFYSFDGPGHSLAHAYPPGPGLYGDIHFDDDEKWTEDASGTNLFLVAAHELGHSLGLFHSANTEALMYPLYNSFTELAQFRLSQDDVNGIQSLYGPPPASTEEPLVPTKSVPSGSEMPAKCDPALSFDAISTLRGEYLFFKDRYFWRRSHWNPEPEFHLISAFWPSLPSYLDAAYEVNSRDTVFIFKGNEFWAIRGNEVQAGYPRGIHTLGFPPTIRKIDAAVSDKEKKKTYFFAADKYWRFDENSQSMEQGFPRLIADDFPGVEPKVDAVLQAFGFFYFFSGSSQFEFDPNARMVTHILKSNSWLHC

Collagenase 3 [2] = biological target: T2, Collagenase 3 (Homo sapiens, UniProt P45452); assay: Inhibition of C-terminal tagged human recombinant MMP13 catalytic domain expressed in Escherichia coli assessed as residual activity at 10 uM using (5-FAM/QX) FRET peptide as substrate by fluorescence assay relative to control; method in brief: as §1
Stromelysin-2 [3] = biological target: T1, Stromelysin-2; assay: Inhibition of MMP10 (unknown origin) assessed using (5-FAM/QX) FRET peptide as substrate by fluorescence assay
Method in brief: (§2)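 IC50 from 10 concentrations in 3-fold dilution, starting at 10 μM or 100 μM, with two to six replicates. Run only for compounds leaving under 20% residual activity at 10 μM. Fluorescence read-out of QXL520/5-FAM FRET peptide cleavage in 50 mM HEPES pH 7.5, 10 mM CaCl₂, 0.01% Brij-35 and 0.1 mg/ml BSA. Four-parameter least-squares fit; GM6001 as control.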
Target sequence in this assay (P09238 whole entry): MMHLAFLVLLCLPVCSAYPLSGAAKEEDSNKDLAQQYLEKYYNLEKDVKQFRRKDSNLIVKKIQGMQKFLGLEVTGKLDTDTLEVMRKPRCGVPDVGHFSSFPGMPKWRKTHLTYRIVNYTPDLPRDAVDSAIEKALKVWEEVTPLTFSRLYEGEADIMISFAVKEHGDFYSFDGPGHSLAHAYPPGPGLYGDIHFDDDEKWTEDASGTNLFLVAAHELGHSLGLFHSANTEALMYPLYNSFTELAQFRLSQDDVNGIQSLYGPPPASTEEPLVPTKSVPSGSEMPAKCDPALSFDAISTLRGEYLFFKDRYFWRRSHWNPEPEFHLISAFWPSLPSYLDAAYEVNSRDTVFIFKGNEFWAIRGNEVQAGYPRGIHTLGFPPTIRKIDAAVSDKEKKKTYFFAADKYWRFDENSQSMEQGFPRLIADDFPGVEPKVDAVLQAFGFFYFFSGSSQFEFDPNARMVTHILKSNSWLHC

Collagenase 3 [4] = biological target: T2, Collagenase 3; assay: Inhibition of C-terminal tagged human recombinant MMP13 catalytic domain expressed in Escherichia coli using (5-FAM/QX) FRET peptide as substrate by fluorescence assay; method in brief: as §2
[5] = biological target: Stromelysin-1 (Homo sapiens) (UniProt P08254); assay: Inhibition of C-terminal tagged human recombinant MMP3 catalytic domain expressed in Escherichia coli assessed as residual activity at 10 uM using (5-FAM/QX) FRET peptide as substrate by fluorescence assay relative to control; method in brief: as §1
[6] = biological target: T3, Matrilysin (Homo sapiens) (UniProt P09237); assay: Inhibition of C-terminal tagged human recombinant MMP7 catalytic domain expressed in Escherichia coli assessed as residual activity at 10 uM using (5-FAM/QX) FRET peptide as substrate by fluorescence assay relative to control; method in brief: as §1
T3 sequence (whole entry): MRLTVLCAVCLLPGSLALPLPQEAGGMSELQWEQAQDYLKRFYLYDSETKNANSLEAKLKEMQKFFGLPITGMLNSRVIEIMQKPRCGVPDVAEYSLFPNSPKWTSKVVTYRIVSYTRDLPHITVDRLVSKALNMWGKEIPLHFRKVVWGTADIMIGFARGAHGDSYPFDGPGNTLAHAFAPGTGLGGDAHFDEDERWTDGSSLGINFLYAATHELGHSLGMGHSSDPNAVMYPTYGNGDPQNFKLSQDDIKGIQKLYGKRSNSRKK

[7] = biological target: Macrophage metalloelastase (Homo sapiens) (UniProt P39900); assay: Inhibition of C-terminal tagged human recombinant MMP12 catalytic domain expressed in Escherichia coli assessed as residual activity at 10 uM using (5-FAM/QX) FRET peptide as substrate by fluorescence assay relative to control; method in brief: as §1
[8] = biological target: Matrix metalloproteinase-14 (Homo sapiens) (UniProt P50281); assay: Inhibition of C-terminal tagged human recombinant MMP14 catalytic domain expressed in Escherichia coli assessed as residual activity at 10 uM using (5-FAM/QX) FRET peptide as substrate by fluorescence assay relative to control; method in brief: as §1
[9] = biological target: Matrix metalloproteinase-9 (Homo sapiens) (UniProt P14780); assay: Inhibition of MMP9 (unknown origin) assessed as residual activity at 10 uM using (5-FAM/QX) FRET peptide as substrate by fluorescence assay relative to control; method in brief: as §1
[10] = biological target: Neutrophil collagenase (Homo sapiens) (UniProt P22894); assay: Inhibition of MMP8 (unknown origin) assessed as residual activity at 10 uM using (5-FAM/QX) FRET peptide as substrate by fluorescence assay relative to control; method in brief: as §1
[11] = biological target: 72 kDa type IV collagenase (Homo sapiens) (UniProt P08253); assay: Inhibition of C-terminal tagged human recombinant MMP2 catalytic domain expressed in Escherichia coli assessed as residual activity at 10 uM using (5-FAM/QX) FRET peptide as substrate by fluorescence assay relative to control; method in brief: as §1
[12] = biological target: T4, Interstitial collagenase (Homo sapiens) (UniProt P03956); assay: Inhibition of MMP1 (unknown origin) assessed as residual activity at 10 uM using (5-FAM/QX) FRET peptide as substrate by fluorescence assay relative to control; method in brief: as §1
T4 sequence (whole entry): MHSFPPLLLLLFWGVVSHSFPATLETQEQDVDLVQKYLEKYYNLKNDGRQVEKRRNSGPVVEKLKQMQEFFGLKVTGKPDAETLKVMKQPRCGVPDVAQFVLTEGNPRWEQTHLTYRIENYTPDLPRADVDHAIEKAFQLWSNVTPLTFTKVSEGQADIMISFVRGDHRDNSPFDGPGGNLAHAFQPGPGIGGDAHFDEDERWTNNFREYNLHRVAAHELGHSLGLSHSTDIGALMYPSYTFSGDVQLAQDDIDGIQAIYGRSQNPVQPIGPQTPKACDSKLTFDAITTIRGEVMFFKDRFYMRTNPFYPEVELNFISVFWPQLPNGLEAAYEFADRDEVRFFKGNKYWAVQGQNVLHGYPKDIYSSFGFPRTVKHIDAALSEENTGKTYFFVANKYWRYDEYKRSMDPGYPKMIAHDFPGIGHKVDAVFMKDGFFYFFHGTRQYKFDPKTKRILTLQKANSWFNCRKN

Sequence of 72 kDa type IV collagenase (Homo sapiens) (P08253 110-660 limits assumed): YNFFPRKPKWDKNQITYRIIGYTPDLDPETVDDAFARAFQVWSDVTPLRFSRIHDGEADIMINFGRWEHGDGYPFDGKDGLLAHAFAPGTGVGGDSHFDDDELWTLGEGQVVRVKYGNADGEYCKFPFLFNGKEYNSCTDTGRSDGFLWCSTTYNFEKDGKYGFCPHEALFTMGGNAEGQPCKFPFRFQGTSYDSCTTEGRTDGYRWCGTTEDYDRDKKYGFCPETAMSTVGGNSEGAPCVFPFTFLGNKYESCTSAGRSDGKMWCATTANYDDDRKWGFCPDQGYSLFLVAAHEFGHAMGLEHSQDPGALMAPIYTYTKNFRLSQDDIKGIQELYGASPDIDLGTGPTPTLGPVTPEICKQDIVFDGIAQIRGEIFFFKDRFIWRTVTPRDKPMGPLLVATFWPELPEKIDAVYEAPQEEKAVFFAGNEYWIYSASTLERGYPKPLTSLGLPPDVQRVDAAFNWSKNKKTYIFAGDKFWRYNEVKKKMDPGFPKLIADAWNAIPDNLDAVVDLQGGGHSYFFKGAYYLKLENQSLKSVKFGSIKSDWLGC
Sequence of Matrix metalloproteinase-9 (Homo sapiens) (P14780 whole entry): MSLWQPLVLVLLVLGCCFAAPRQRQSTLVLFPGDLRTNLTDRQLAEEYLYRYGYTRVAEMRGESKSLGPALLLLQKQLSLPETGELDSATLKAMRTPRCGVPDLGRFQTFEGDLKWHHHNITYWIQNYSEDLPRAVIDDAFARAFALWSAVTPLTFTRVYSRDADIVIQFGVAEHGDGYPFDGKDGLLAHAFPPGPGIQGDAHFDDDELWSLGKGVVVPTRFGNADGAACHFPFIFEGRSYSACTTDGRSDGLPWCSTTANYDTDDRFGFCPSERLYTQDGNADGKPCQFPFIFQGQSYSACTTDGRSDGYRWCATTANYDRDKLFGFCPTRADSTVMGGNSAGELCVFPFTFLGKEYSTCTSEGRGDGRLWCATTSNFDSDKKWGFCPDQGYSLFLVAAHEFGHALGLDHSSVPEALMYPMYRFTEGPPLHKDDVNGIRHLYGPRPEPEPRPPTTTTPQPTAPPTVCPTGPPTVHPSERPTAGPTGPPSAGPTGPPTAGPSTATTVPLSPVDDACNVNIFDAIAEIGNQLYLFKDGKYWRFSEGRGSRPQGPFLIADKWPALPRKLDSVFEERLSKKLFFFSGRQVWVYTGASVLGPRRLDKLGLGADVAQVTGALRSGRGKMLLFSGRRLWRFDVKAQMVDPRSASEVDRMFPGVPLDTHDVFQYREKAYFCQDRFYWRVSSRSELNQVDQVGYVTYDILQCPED
Sequence of Stromelysin-1 (Homo sapiens) (P08254 100-477 limits assumed): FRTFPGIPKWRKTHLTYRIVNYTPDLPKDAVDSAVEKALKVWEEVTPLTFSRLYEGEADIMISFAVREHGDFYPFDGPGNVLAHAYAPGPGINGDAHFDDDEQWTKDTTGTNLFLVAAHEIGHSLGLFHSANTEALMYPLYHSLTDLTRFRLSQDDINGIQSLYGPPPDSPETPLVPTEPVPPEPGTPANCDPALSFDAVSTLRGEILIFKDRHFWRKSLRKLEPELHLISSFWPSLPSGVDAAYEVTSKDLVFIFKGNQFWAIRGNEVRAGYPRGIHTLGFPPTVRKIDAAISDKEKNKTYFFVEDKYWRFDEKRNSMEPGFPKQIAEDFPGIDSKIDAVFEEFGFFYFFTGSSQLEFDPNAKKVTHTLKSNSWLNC
Sequence of Neutrophil collagenase (Homo sapiens) (P22894 101-467 limits assumed): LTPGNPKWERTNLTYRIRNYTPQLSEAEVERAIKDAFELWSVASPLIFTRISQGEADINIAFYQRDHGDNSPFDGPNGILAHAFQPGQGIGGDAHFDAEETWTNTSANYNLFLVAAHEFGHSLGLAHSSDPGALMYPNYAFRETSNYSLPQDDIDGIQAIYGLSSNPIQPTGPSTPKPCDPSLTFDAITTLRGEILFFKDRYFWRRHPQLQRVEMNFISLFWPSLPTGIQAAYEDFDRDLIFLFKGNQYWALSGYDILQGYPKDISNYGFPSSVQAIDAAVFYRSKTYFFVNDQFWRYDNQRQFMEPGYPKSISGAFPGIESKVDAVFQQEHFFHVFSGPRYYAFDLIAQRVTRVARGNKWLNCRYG
Sequence of Macrophage metalloelastase (Homo sapiens) (P39900 106-470 limits assumed): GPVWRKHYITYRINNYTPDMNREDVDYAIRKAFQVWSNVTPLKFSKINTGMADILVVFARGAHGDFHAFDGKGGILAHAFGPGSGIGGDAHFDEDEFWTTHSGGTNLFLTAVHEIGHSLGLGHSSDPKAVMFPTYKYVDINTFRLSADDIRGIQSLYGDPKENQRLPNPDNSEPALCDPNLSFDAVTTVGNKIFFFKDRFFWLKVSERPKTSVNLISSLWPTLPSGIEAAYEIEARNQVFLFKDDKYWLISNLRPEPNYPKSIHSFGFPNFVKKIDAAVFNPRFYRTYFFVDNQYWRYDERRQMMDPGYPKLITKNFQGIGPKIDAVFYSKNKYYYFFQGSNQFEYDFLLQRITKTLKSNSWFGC

SMILES	Activity (Stromelysin-2 [1])	Activity (Collagenase 3 [2])	IC50 (Stromelysin-2 [3]; read-out: IC50)	IC50 (Stromelysin-2 [3]; read-out: pIC50 (converted))	IC50 (Collagenase 3 [4]; read-out: IC50)	IC50 (Collagenase 3 [4]; read-out: pIC50 (converted))	further results
COC(=O)[C@H](CO)NC(=O)c1ccc(Cn2cc(C#CC(=O)NCc3ccc(F)c(OC)c3)c(=O)[nH]c2=O)cc1	21.9%	3.9%					
COc1cc(CNC(=O)C#Cc2cn(Cc3ccc(C(=O)N[C@@H](CO)C(=O)O)cc3)c(=O)[nH]c2=O)ccc1F	10.4%	0.8%	705 nM	501 to 832 nM	14 nM	7.76 to 15.1 nM	
COc1cccc(CNC(=O)c2nc3scc(COCc4ccc(C(=O)O)cc4)c3c(=O)[nH]2)c1 [T-26c]			358 nM	309 to 407 nM	0.19 nM	0.138 to 0.275 nM	
COc1cc(CNC(=O)C#Cc2cn(Cc3ccc(C(=O)NC(C)C)cc3)c(=O)[nH]c2=O)ccc1F	56.6%	14.2%					
COC(=O)[C@H]1CCCN1C(=O)c1ccc(Cn2cc(C#CC(=O)NCc3ccc(F)c(OC)c3)c(=O)[nH]c2=O)cc1	17.5%	1.8%	2050 nM	1260 to 4900 nM	175 nM	209 to 219 nM	
COc1cc(CNC(=O)C#Cc2cn(Cc3ccc(C(=O)N[C@H](CO)C(=O)O)cc3)c(=O)[nH]c2=O)ccc1F	77%	5.6%					
COc1cc(CNC(=O)C#Cc2cn(Cc3ccc(C(=O)N4CCC[C@@H]4C(=O)O)cc3)c(=O)[nH]c2=O)ccc1F	68.9%	1.9%					
COc1cc(CNC(=O)C#Cc2cn(Cc3ccc(S(=O)(=O)NC4CC4)cc3)c(=O)[nH]c2=O)ccc1F	19.6%	2.2%	110 nM	67.6 to 112 nM	14 nM	10.2 to 11.7 nM	
COC(=O)c1ccc(Cn2cc(C#CC(=O)NCc3ccc(F)c(OC)c3)c(=O)[nH]c2=O)cc1	18%	4.6%	506 nM	457 to 562 nM	128 nM	100 to 158 nM	
COc1cc(CNC(=O)C#Cc2cn(Cc3ccc(S(=O)(=O)NC(C)(C)C)cc3)c(=O)[nH]c2=O)ccc1F	6.9%	1.7%	131 nM	51.3 to 141 nM	26 nM	12 to 20.9 nM	
COC(=O)CNS(=O)(=O)c1ccc(Cn2cc(C#CC(=O)NCc3ccc(F)c(OC)c3)c(=O)[nH]c2=O)cc1	14.3%	2.1%	485 nM	245 to 437 nM	32 nM	15.1 to 34.7 nM	
COc1cc(CNC(=O)C#Cc2cn(Cc3ccc(C(=O)NC4CC4)cc3)c(=O)[nH]c2=O)ccc1F	30.8%	5.9%					
CNS(=O)(=O)c1ccc(Cn2cc(C#CC(=O)NCc3ccc(F)c(OC)c3)c(=O)[nH]c2=O)cc1	12.8%	1.8%	531 nM	407 to 676 nM	35 nM	25.7 to 40.7 nM	
COc1cc(CNC(=O)C#Cc2cn(Cc3ccc(S(=O)(=O)NC(C)C)cc3)c(=O)[nH]c2=O)ccc1F	10.2%	2.2%	147 nM	67.6 to 141 nM	25 nM	15.1 to 34.7 nM	
CNC(=O)c1ccc(Cn2cc(C#CC(=O)NCc3ccc(F)c(OC)c3)c(=O)[nH]c2=O)cc1	15.4%	7.5%	635 nM	479 to 832 nM	86 nM	67.6 to 112 nM	
COc1cc(CNC(=O)C#Cc2cn(Cc3ccc(C(=O)N[C@@H](C)C(=O)O)cc3)c(=O)[nH]c2=O)ccc1F	28.5%	0.8%					
COc1cc(CNC(=O)C#Cc2cn(Cc3ccc(S(=O)(=O)N(C)C)cc3)c(=O)[nH]c2=O)ccc1F	47.9%	5.8%					
COc1cc(CNC(=O)C#Cc2cn(Cc3ccc(C(=O)N[C@H](C)C(=O)O)cc3)c(=O)[nH]c2=O)ccc1F	26.6%	0.4%					
COC(=O)CNC(=O)c1ccc(Cn2cc(C#CC(=O)NCc3ccc(F)c(OC)c3)c(=O)[nH]c2=O)cc1	52.8%	12.2%					
COc1cc(CNC(=O)C#Cc2cn(Cc3ccc(S(N)(=O)=O)cc3)c(=O)[nH]c2=O)ccc1F	19.1%	3.9%	7380 nM	4790 to 18200 nM	258 nM	204 to 324 nM	
COc1cc(CNC(=O)C#Cc2cn(Cc3ccc(C(=O)NCCO)cc3)c(=O)[nH]c2=O)ccc1F	14.2%	2.6%	347 nM	275 to 398 nM	58 nM	44.7 to 72.4 nM	
COc1cc(CNC(=O)C#Cc2cn(Cc3ccc(C(N)=O)cc3)c(=O)[nH]c2=O)ccc1F	13.9%	4.4%	1210 nM	4790 to 18200 nM	111 nM	77.6 to 162 nM	
COC(=O)[C@H](C)NC(=O)c1ccc(Cn2cc(C#CC(=O)NCc3ccc(F)c(OC)c3)c(=O)[nH]c2=O)cc1	15.5%	2.5%	751 nM	490 to 1070 nM	149 nM	102 to 195 nM	
COc1cc(CNC(=O)C#Cc2cn(Cc3ccc(C(=O)NC(C)(C)C)cc3)c(=O)[nH]c2=O)ccc1F	55.7%	13.3%					
O=C(O)CCCOc1cccc(CNC(=O)C#Cc2cn(Cc3ccc(C(=O)O)cc3)c(=O)[nH]c2=O)c1			8400 nM				
COc1cc(CNC(=O)C#Cc2cn(Cc3ccc(C(=O)NCC(=O)O)cc3)c(=O)[nH]c2=O)ccc1F	68.6%	5.1%					
COc1cc(CNC(=O)C#Cc2cn(Cc3ccc(-c4cnco4)cc3)c(=O)[nH]c2=O)ccc1F	2.8%	0.4%	31 nM	24.5 to 29.5 nM	5 nM	3.63 to 5.5 nM	Activity [5]: 37.3%; Activity [6]: 87.1%; Activity [7]: 88.5%; Activity [8]: 97.6%; Activity [9]: 97.8%; Activity [10]: 96.7%; Activity [11]: 100%; Activity [12]: 100%
COc1cc(CNC(=O)C#Cc2cn(Cc3ccc(C(=O)N(C)C)cc3)c(=O)[nH]c2=O)ccc1F	7.1%	1.4%	243 nM	186 to 589 nM	89 nM	70.8 to 110 nM	
COc1cc(CNC(=O)C#Cc2cn(Cc3ccc(S(=O)(=O)N4CCOCC4)cc3)c(=O)[nH]c2=O)ccc1F	15.7%	1.2%	1930 nM	759 to 1700 nM	66 nM	16.2 to 36.3 nM	
